# FN deposition inh = inhibitors of fibronectin matrix deposition, primary screen, AH1F cells, Alexa488-fibronectin fluorescence, plate reader; AID 743247, 2014; AH1F fibroblasts, overnight; inhibition, % at 12.6 µM; 0.086% of 350,000 active;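 active = mean inhibition across replicates of 30% or more, regardless of how many single replicates reach that level; inconclusive = mean under 30% yet at least half of replicates reach 30%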;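 also: positive control wells lacked labelled fibronectin entirely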
#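 Assay system: AH1F fibroblast monolayer, labelled fibronectin deposition. Amount: 10000 cells per well. Also added: labelled fibronectin 24 nM. Compound: single-point pinned compound. Incubation: cell attachment 1 h, compound and FN exposure overnight. Detection: fluorescence after three HBSS washes, excitation 485 nm, emission 525 nm. Read-out: inhibition of fibronectin deposition signal.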
# Vif imaging = HIV Vif self-association inhibitors, primary screen, imaging, HEK293T, single point; HEK293T cells, Vif self-association by quenched fluorescence, 24 h; inhibition, % at 7.49 µM; 0.35% of 340,000 active; in the data active = inhibition above about 50%, passing the limit was not always enough; inconclusive = no clear call, values can overlap the other calls; inactive = below about 31%
# Ecoli rRNA inh = reduced GFP signal of wild-type E. coli, primary screen, bacterial rRNA inhibitor project, GFP/RFP fluorescence, OD600, single point; E. coli WT GFP vs humanized-ribosome RFP mutants, 24 h; hits give low values; DMSO median 0, no signal -100; GFP signal change (wild-type ribosome), % (test concentration not listed); 1.6% of 350,000 active; AID 720706, 2013;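 active = significant combined selectivity score with lowered wild-type GFP, culture density cut under 30%, mutant RFP and density less affected; inactive = any of these conditions unmet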
# miR122 inh = miR-122 Renilla sensor signal increase in Huh7, primary screen, miR-122 inhibitor project, cell-based, single point, plate reader; Huh7 miR-122 Renilla luciferase sensor, 48 h; neutral wells = 0, positive control = 100; activation (reporter increase), % at 12.5 µM; 0.3% of 340,000 active;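 active = mean replicate activation score at least 90 and every replicate individually at or above 90; inconclusive = only one of the two criteria met; inactive = neither criterion met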;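 also: higher luciferase means less miR-122 activity so hits act as miR-122 inhibitors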
# HIV Env fusion = inhibitors of HIV-1 Env-driven cell-cell fusion, primary screen, HeLa-JRFL effector, CEM21 target cells, luciferase; inhibition, % at 12.3 µM; 1.1% of 360,000 active;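 active = mean replicate inhibition score of at least 50 and every replicate individually at or above 50; inconclusive = only one of the two criteria met; inactive = mean below 50 and not all replicates reaching 50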;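 also: 0% = plate neutral controls and 100% = maraviroc near 300 nM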
# S100A4 inh HTS = inhibitors of S100A4-myosin IIA peptide binding, primary screen, biochemical, fluorescence polarization, TAMRA-MyoIIA peptide; 0.14% of 360,000 active; inhibition, % at 10.7 µM; Protein S100-A4 (Homo sapiens), P26447;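 active = mean inhibition of at least 70% across replicates, with every replicate also reaching that level; inconclusive = mean inhibition reaches 70% but some replicates fall short; inactive = mean inhibition below 70%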
# Target sequence (P26447 whole entry, looked up): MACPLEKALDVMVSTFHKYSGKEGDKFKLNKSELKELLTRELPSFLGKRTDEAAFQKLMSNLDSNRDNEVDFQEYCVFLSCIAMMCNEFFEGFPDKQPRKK
#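 incubation = readout 5 min after mixing, signal stable up to 60 min | system = S100A4 monomer protein | buffer or medium = HEPES pH 7.2 with CaCl2, KCl, NaCl, DTT, Triton | benchmarks = neutral control DMSO, positive control TFP | also added = fluorescent myosin IIA peptide, 5 nM | compound dosing = one concentration per compound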
# Active calls of the source: *; u = inconclusive; x = no result shown; [ ] = dose if it differs, or a comment. Hits are enriched below; roughly 2.6% of the tested compounds scored in any of these assays.
SMILES,FN deposition inh,Vif imaging,Ecoli rRNA inh,miR122 inh,HIV Env fusion,S100A4 inh HTS
COc1cccc(S(=O)(=O)N2CCCCN3[C@H](CO)[C@@H](c4ccc(C#CCC(C)C)cc4)[C@@H]3C2)c1,-2,x,-4,0[16.7 µM],x,-10
CCCC(=O)Nc1sc(Cc2ccccc2)c(C)c1C(N)=O,4,-6,-24*,36,-2,-2
C[C@@H](NC(=O)C[C@@H]1C[C@@H]2c3cc(NC(=O)CN(C)C)ccc3O[C@@H]2[C@H](CO)O1)c1ccccc1,-29,x,1,0[16.7 µM],-14[16.7 µM],0
C[C@@H]1CN([C@@H](C)CO)C(=O)c2cccc(NC(=O)Nc3ccc(F)cc3)c2O[C@H]1CN(C)C(=O)NC1CCCCC1,x,x,-1,-1[16.7 µM],5[16.7 µM],-8
CS(=O)(=O)N1N=C(c2ccc(Cl)cc2)CC1c1cccs1 (stereo unspecified),x,-4,x,126*,-38,x
COc1ccc(NC(=O)Nc2ccc3c(c2)CC(=O)N([C@H](C)CO)C[C@H](C)[C@@H](CN(C)Cc2ccc(C(=O)O)cc2)O3)cc1,x,x,-1,x,x,15
CC(Oc1ccccc1)c1ccnn1S(=O)(=O)c1ccccc1 (stereo unspecified),9,x,x,x,-54,x
CCOc1ccc(NC(=O)c2ccc(F)c(S(=O)(=O)N3CCN(c4ccccn4)CC3)c2)cc1,4,-9,x,x,57*,x
O=C(CC1CC1)N1[C@@H](CO)[C@H](c2ccccc2)C12CN(Cc1ccncc1)C2,x,x,4,x,x,4
Cc1ccccc1Cn1nc(C)c(NC(=O)c2noc3c2CC(C(C)(C)C)CC3)c1C (stereo unspecified),1,-11,x,1,56*,x
O=C(C[C@@H]1CC[C@@H]2[C@H](COC[C@H](O)CN2Cc2ccccc2F)O1)NC1CCC1,-15,x,5,-5[16.7 µM],-14[16.7 µM],x
CCN(CC)CC(=O)N1CCCC(C(=O)c2ccccc2OC)C1 (stereo unspecified),5,-10,12,6,-1,-1
COCC(=O)N(C)C[C@H]1Oc2ncc(C#CC(C)(C)O)cc2C(=O)N([C@@H](C)CO)C[C@@H]1C,-3,x,11,7[16.7 µM],10[16.7 µM],x
CCCOC(=O)C1C2C=CC(C3CC23)C1C(=O)OCC(=O)c1ccccc1 (stereo unspecified),x,-2,x,15,62*,x
O=C(c1ccc2c(c1)OCO2)N(Cc1cccs1)C1(C(=O)NC2CCCCC2)CCCCC1,-7,0,x,x,103*,x
COc1ccccc1NC(=O)c1c(C)nn(-c2ccccc2)c1Cl,-3,14,-36*,-5,-59,1
O=S(=O)(NC1CCc2ccccc21)c1ccc(S(=O)(=O)N2CCCC2)cc1 (stereo unspecified),x,-1,-29*,x,x,2
O=C1N/C(=N\S(=O)(=O)c2ccccc2)S/C1=C\c1cc([N+](=O)[O-])ccc1O,-5,28,-4,-4,-3,-34
C[C@@H]1CN([C@@H](C)CO)C(=O)c2cc(NC(=O)C3CCCCC3)ccc2O[C@@H]1CN(C)Cc1ccc(-c2ccccc2)cc1,16,x,-5,3[16.7 µM],x,4
COc1ccccc1NC(=O)N[C@H]1C=C[C@@H](CC(=O)N[C@H](C)c2ccccc2)O[C@H]1CO,-1,x,-2,x,94*[16.7 µM],12
Cc1noc(C)c1S(=O)(=O)Nc1cccc2c1O[C@H](CN(C)Cc1ccc(C(F)(F)F)cc1)[C@H](C)CN([C@H](C)CO)C2=O,3,x,-2,16[16.7 µM],59*[16.7 µM],-21
CCS(=O)(=O)c1nc(S(=O)(=O)c2ccc(C)cc2)c(NCCCN2CCCC2=O)s1,-1,-6,2,-4,2,84*
C[C@H]1CCCCO[C@H](CN(C)C(=O)Nc2ccc(C(F)(F)F)cc2)[C@@H](C)CN([C@@H](C)CO)C(=O)c2cc(NC(=O)Nc3ccc4c(c3)OCO4)ccc2O1,-3,x,3,-3[16.7 µM],72*[16.7 µM],-6
CCCc1cn([C@H]2C[C@@H]3O[C@@H](CO)CC[C@@H]3O[C@@H]2CCc2ccc(-c3cccc(OC)c3)cc2)nn1,x,x,x,x,x,-3
NNc1nc2c(F)cccc2s1,0,1,-5,x,x,1
SMILES,FN deposition inh,Vif imaging,Ecoli rRNA inh,miR122 inh,HIV Env fusion,S100A4 inh HTS
Cc1ccccc1OCC(=O)Nc1cccc(C(=O)O)c1,1,-29,-1,x,76*,-15
COc1ccc2c3c(n(C)c2c1)[C@@H](CO)N(C(=O)Nc1ccc(F)cc1)CC31CCN(Cc2cccc(F)c2)CC1,x,x,-13,x,82*[16.7 µM],-3
O=C(c1ccc(Cn2c(=S)[nH]c3ccc(N4CCOCC4)cc3c2=O)cc1)N1CCN(c2ccc(F)cc2)CC1,1,-8,3,9,19,-3
Cc1ccc(S(=O)(=O)NC(C)(C)CSc2nnc(Nc3ccccc3)s2)cc1,0,-12,x,u,58*,x
C=CCn1c(SCC(=O)Nc2ccc(F)cc2)nc2cc(C(=O)O)ccc2c1=O,0,5,-3,x,-9,-14
O=C(NC1CC1)C1=C[C@@H](c2ccc(Br)cc2)C[C@@H](OCCCCO)O1,10,0,-19*,-9,11,2
O=C(COc1ccccc1)N(Cc1ccco1)c1ccc(O)cc1,x,22,x,3,x,x
COC(=O)CN1C(c2cccc(Cl)c2)=Nc2ccc(Cl)cc2C1c1ccccc1 (stereo unspecified),-1,7,x,x,56*,1
CCCCN(C(=O)CCn1c(=O)oc2ccccc21)c1ccccc1,2,-7,-27*,3,6,2
O=C(COC(=O)c1cccs1)Nc1ccc(Cl)cn1,5,6,0,x,x,4
CCCC(NC(=O)CCc1c(C)c2cc3c(-c4ccccc4)coc3cc2oc1=O)C(=O)O (stereo unspecified),-4,x,-34*,0,-15,-11
Cc1onc(-c2ccccc2)c1C(=O)NC(=S)NNC(=O)c1ccncc1,7,-3,-36*,-10,x,3
COc1ccc(NC(=O)N2CCCCN3[C@H](C2)[C@@H](c2ccc(C4=CCCC4)cc2)[C@@H]3CO)cc1,x,x,x,3[16.7 µM],x,-4
O=C(NC(=O)c1ccccc1Cl)C(=O)Nc1ccc(Cl)cc1,-21,-4,20,3,-3,1
CC(=O)Nc1ccc(NC(=O)[C@@H]2CCCC[C@@H]2C(=O)O)cc1,-3,83*,20,-8,25,-8
CC(C)n1c(O)c(N=Nc2ccc(Cl)c(C(=O)O)c2)c2ccccc21,-1,-1,-18*,-2,4,7
COCC(=O)Nc1ccc2c(c1)C(=O)N(C)[C@H]1CC[C@H](CC(=O)NCC3CC3)O[C@H]1CO2,-2,x,4,0[16.7 µM],6[16.7 µM],-1
C[C@@H]1CN([C@H](C)CO)C(=O)Cc2cc(NC(=O)Cn3cnnn3)ccc2O[C@H]1CN(C)C(=O)Nc1ccc(F)cc1,x,x,3,8[16.7 µM],-9[16.7 µM],x

# Screening results deposited in PubChem BioAssay by Broad Institute.
